Assay type in all cases: functional
Assay [1] has as its system Staphylococcus aureus. Kind of assay: Antimicrobial activity against extended spectrum beta-lactamases-producing methicillin-sensitive Staphylococcus aureus 10-13 after 18-24 hrs by two-fold serial dilution method. The essentials: (§1)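 Agar-medium twofold serial dilution against Gram-positive and Gram-negative strains; MIC taken as the lowest compound concentration giving complete inhibition of bacterial growth after incubation at 35 °C for 18-24 h.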

Assay [2] deals with Staphylococcus epidermidis. Kind of assay: Antimicrobial activity against extended spectrum beta-lactamases-producing methicillin-resistant Staphylococcus epidermidis 10-10 after 18-24 hrs by two-fold serial dilution method. The essentials:
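Agar twofold serial dilution MIC against clinical isolates. MIC was taken as the lowest concentration giving complete inhibition of bacterial growth after incubation at 35 °C for 18-24 h.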

The test system of another assay is Enterococcus faecium. The assay is described as follows: Antimicrobial activity against Enterococcus faecium 10-5 after 18-24 hrs by two-fold serial dilution method. The essentials: as §1
Assay [3] concerns Streptococcus pneumoniae. The assay is described as follows: Antimicrobial activity against extended spectrum beta-lactamases-producing Streptococcus pneumoniae 10-1 after 18-24 hrs by two-fold serial dilution method. The essentials: as §1
In assay [4] the test system is Streptococcus pneumoniae. Kind of assay: Antimicrobial activity against extended spectrum beta-lactamases-producing Streptococcus pneumoniae 10-4 after 18-24 hrs by two-fold serial dilution method. The essentials:
as §1

Assay [5] has as its system Escherichia coli. Kind of assay: Antimicrobial activity against Escherichia coli ATCC 25922 after 18-24 hrs by two-fold serial dilution method. The essentials: as §1
Assay [6] concerns Escherichia coli. Kind of assay: Antimicrobial activity against extended spectrum beta-lactamases-producing Escherichia coli 10-2 after 18-24 hrs by two-fold serial dilution method. The essentials: as §1
Assay [7] has as its system Escherichia coli. The assay is described as follows: Antimicrobial activity against extended spectrum beta-lactamases-producing Escherichia coli 10-3 after 18-24 hrs by two-fold serial dilution method. The essentials:
as §1

Assay [8] concerns Klebsiella pneumoniae. Kind of assay: Antimicrobial activity against Klebsiella pneumoniae 10-2 after 18-24 hrs by two-fold serial dilution method. A digest of the protocol:
as §1

For assay [9], the system named is Klebsiella pneumoniae. Kind of assay: Antimicrobial activity against extended spectrum beta-lactamases-producing Klebsiella pneumoniae 10-2 after 18-24 hrs by two-fold serial dilution method. A digest of the protocol: as §1
Assay [10] concerns Klebsiella pneumoniae. The assay is described as follows: Antimicrobial activity against Klebsiella pneumoniae 10-3 after 18-24 hrs by two-fold serial dilution method. A digest of the protocol:
as §1

The subject of assay [11] is Pseudomonas aeruginosa. Kind of assay: Antimicrobial activity against extended spectrum beta-lactamases-producing Pseudomonas aeruginosa 10-9 after 18-24 hrs by two-fold serial dilution method. The essentials:
as §1

The test system of assay [12] is Pseudomonas aeruginosa. The assay is described as follows: Antimicrobial activity against extended spectrum beta-lactamases-producing Pseudomonas aeruginosa 10-20 after 18-24 hrs by two-fold serial dilution method. A digest of the protocol:
as §1

Assay [13] relates to Staphylococcus aureus. The assay is described as follows: Ratio of levofloxacin MIC to compound MIC for extended spectrum beta-lactamases-producing methicillin-sensitive Staphylococcus aureus 10-13 after 18-24 hrs by two-fold serial dilution method. A digest of the protocol: (§2)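 MICs were determined by the standard twofold serial dilution method on agar media against the test strains, with levofloxacin run as a reference. MIC is the lowest concentration giving complete inhibition of bacterial growth after 18–24 h incubation at 35 °C. The ratio is levofloxacin MIC divided by test-compound MIC.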

In assay [14] the test system is Staphylococcus aureus. Kind of assay: Ratio of levofloxacin MIC to compound MIC for extended spectrum beta-lactamases-producing methicillin-sensitive Staphylococcus aureus 10-14 after 18-24 hrs by two-fold serial dilution method. The essentials:
as §2

The test system of assay [15] is Staphylococcus epidermidis. Kind of assay: Ratio of levofloxacin MIC to compound MIC for extended spectrum beta-lactamases-producing methicillin-sensitive Staphylococcus epidermidis 10-11 after 18-24 hrs by two-fold serial dilution method. A digest of the protocol:
as §2

The subject of assay [16] is Enterococcus faecalis. Kind of assay: Ratio of levofloxacin MIC to compound MIC for Enterococcus faecalis 10-5 after 18-24 hrs by two-fold serial dilution method.
Assay [17] deals with Staphylococcus aureus. Kind of assay: Ratio of gemifloxacin MIC to compound MIC for Staphylococcus aureus ATCC […] after 18-24 hrs by two-fold serial dilution method.
The subject of assay [18] is Staphylococcus epidermidis. The assay is described as follows: Ratio of gemifloxacin MIC to compound MIC for extended spectrum beta-lactamases-producing methicillin-sensitive Staphylococcus epidermidis 10-11 after 18-24 hrs by two-fold serial dilution method.
The subject of assay [19] is Staphylococcus epidermidis. Kind of assay: Ratio of gemifloxacin MIC to compound MIC for extended spectrum beta-lactamases-producing methicillin-sensitive Staphylococcus epidermidis 10-13 after 18-24 hrs by two-fold serial dilution method.
Assay [20] relates to Enterococcus faecalis. Kind of assay: Ratio of gemifloxacin MIC to compound MIC for Enterococcus faecalis 10-6 after 18-24 hrs by two-fold serial dilution method.
For assay [21], the system named is Streptococcus pneumoniae. The assay is described as follows: Ratio of gemifloxacin MIC to compound MIC for extended spectrum beta-lactamases-producing Streptococcus pneumoniae 10-1 after 18-24 hrs by two-fold serial dilution method.

For orientation: MIC means the lowest concentration that inhibits growth of the organism. Low readings indicate greater potency, high ones weaker potency. For the compound `COc1ccc(OC)c(CO/N=C2\CN(c3nc4c(cc3F)c(=O)c(C(=O)O)cn4C3CC3)CC2CN)c1.CS(=O)(=O)O` (racemic), the MIC was 0.03 µg/mL with Staphylococcus aureus [1]; 0.25 µg/mL in [2]; 4 µg/mL against Enterococcus faecium; 0.06 µg/mL against Streptococcus pneumoniae [3]; 0.015 µg/mL in the assay with Streptococcus pneumoniae [4]; 0.06 µg/mL with Escherichia coli [5]. The MIC against Escherichia coli [6], in the assay on Escherichia coli [7], against Klebsiella pneumoniae [8], in the assay on Klebsiella pneumoniae [9], in the assay with Klebsiella pneumoniae [10] and against Pseudomonas aeruginosa [11] was more than 128 µg/mL in each case. In the assay with Pseudomonas aeruginosa [12], the minimum inhibitory concentration (MIC) was more than 128 µg/mL. Further, the Ratio with Staphylococcus aureus [13] was 8; in the assay on Staphylococcus aureus [14] it was 8; in assay [15], 8; in the assay on Enterococcus faecalis [16], 8; in the assay on Staphylococcus aureus [17], 2; in [18], 2. Moreover, the Ratio (in [19]; in the assay on Enterococcus faecalis [20]; with Streptococcus pneumoniae [21]) was 2 throughout.

These data come from ChEMBL document CHEMBL2062435, “Synthesis and in vitro antibacterial activity of gemifloxacin derivatives containing a substituted benzyloxime moiety” (2012).
